Assay [1] relates to NIH3T3. Briefly: Cytotoxicity against mouse NIH/3T3 cells after 24 hrs by XTT assay. The note with it: NIH3T3, 24 h. The assay is classed as cell-based. In short, it runs like this: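 Mouse NIH3T3 fibroblasts grown in DMEM with fetal calf serum, penicillin/streptomycin, 37 °C, 5% CO2; 20,000 cells/well, treated after 24 h with 0.00316 µM-10 mM compound for 24 h. Viability via XTT (3 h, OD 480 nm, reference 680 nm); % inhibition computed and IC50 fitted by non-linear regression.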
(In general: Tetrazolium dyes change colour on reduction, which living cells bring about.)

In assay [2] the test system is A549. Briefly: Cytotoxicity against human A549 cells after 24 hrs by XTT assay. The conditions noted are these: A549, 24 h. The assay is classed as functional, cell-based. In short, it runs like this: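 A549 cells in RPMI 1640 with 10% fetal calf serum, penicillin/streptomycin, 37 °C, 5% CO2; 20,000 cells/well seeded, after 24 h exposed to compounds at 0.00316 µM-10 mM for 24 h. XTT mitochondrial activity read at 480 nm (reference 680 nm) after 3 h; % inhibition per concentration, IC50 by non-linear regression.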

For assay [3], the system named is Candida albicans. Briefly: Antifungal activity against Candida albicans clinical isolate after 24 hrs by microdilution susceptibility assay. The assay is classed as functional. In short, it runs like this:
(§1)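 Broth microdilution in Mueller Hinton Broth, compounds from DMSO stocks diluted serially; inocula standardized to 10^6 CFU/mL (McFarland 0.5) from overnight MHB cultures. Plates held 37 °C for 24 h; MIC taken as first well without turbidity, aided by 1% tetrazolium violet added for 3 h at 37 °C. Ketoconazole reference.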
In general terms: Dilution methods test growth across graded concentrations, often in twofold steps.

Assay [4] relates to Candida albicans. Nature of the assay: Antifungal activity against Candida albicans ATCC 10231 after 24 hrs by microdilution susceptibility assay. The assay is classed as functional. The note with it: ATCC 10231, 24 h. In short, it runs like this: as §1
The test system of assay [5] is Nakaseomyces glabratus. Nature of the assay: Antifungal activity against Candida glabrata Osmangazi University clinical isolate after 24 hrs by microdilution susceptibility assay. The assay is classed as functional. In short, it runs like this: as §1
The subject of assay [6] is Cyberlindnera jadinii. Nature of the assay: Antifungal activity against Candida utilis NRRL Y-900 after 24 hrs by microdilution susceptibility assay. The assay is classed as functional. The conditions noted are these: Williopsis jadinii, NRRL Y-900, 24 h. Summed up:
as §1

Assay [7] relates to Pichia kudriavzevii. Briefly: Antifungal activity against Candida krusei NRRL Y-7179 after 24 hrs by microdilution susceptibility assay. The assay is classed as functional. The note with it: NRRL Y-7179, 24 h. In short, it runs like this: as §1
The test system of assay [8] is Candida parapsilosis. Briefly: Antifungal activity against Candida parapsilosis NRRL Y-12696 after 24 hrs by microdilution susceptibility assay. The assay is classed as functional. The note with it: Lodderomyces parapsilosis, NRRL Y-12696, 24 h. In short, it runs like this:
as §1

The subject of assay [9] is Candida albicans. Briefly: Antifungal activity against Candida albicans ATCC 90028 after 24 hrs by microdilution susceptibility assay. The assay is classed as functional. The note with it: ATCC 90028, 24 h. In short, it runs like this:
as §1

For assay [10], the system named is Nakaseomyces glabratus. Briefly: Antifungal activity against Candida glabrata Anadolu University clinical isolate after 24 hrs by microdilution susceptibility assay. The assay is classed as functional. Summed up: as §1

The structures appear in SMILES notation. Converted amounts (≈) assume the structure as drawn. Where only a bound is given, the exact number is not on record here.

One may read the IC50 as the concentration at which inhibition is half-maximal. A high value points to a need for much substance. What is called MIC is the least concentration at which growth counts as inhibited. Turning to `Cn1nnnc1SCC(=O)N/N=C/c1cccc(Cl)c1`, the half-maximal inhibitory concentration (IC50) in assay [1] and in assay [2] was 7.5 mM throughout. Moreover, the minimum inhibitory concentration (MIC) in assay [3], in [4], in assay [5], in assay [6], in assay [7] and in assay [8] was over 8000 µg/mL each time. The MIC in assay [9] and in assay [10] was over 8000 µg/mL each time.
In the case of `Cn1nnnc1SCC(=O)N/N=C/c1ccccc1Br`, the IC50 in assay [1] worked out at 0.02 mM; in [2] it was 2 mM. The MIC in [3], in [4], in [5], in assay [6], in assay [7] and in [8] was over 8000 µg/mL in each case. The minimum inhibitory concentration (MIC) in [9] and in assay [10] was over 8000 µg/mL throughout.
Consider `Cn1nnnc1SCC(=O)N/N=C/c1cccc(Br)c1`, for which the results for the IC50 in assay [1] and in [2] were 0.316 mM and 0.6 mM, respectively. The MIC in assay [3], in assay [4], in assay [5], in [6], in assay [7] and in assay [8] was over 8000 µg/mL each time. Also, the MIC in assay [9] and in assay [10] was over 8000 µg/mL in each case.
As for `Cn1nnnc1SCC(=O)N/N=C/c1ccccc1O`, the IC50 in assay [1] and in [2] was over 10 mM each time. Also, the minimal inhibitory concentration (MIC) in [3], in assay [4], in assay [5], in assay [6], in assay [7] and in assay [8] was over 8000 µg/mL in each case. Besides, the MIC in assay [9] and in assay [10] was over 8000 µg/mL in each case.
As to `Cn1nnnc1SCC(=O)N/N=C/c1cccc(O)c1`, the half-maximal inhibitory concentration (IC50) was found to be 3.16 mM in assay [1] and 4.5 mM in assay [2]. Besides, the MIC in [3], in assay [4], in [5], in [6], in assay [7] and in assay [8] was over 8000 µg/mL each time. In addition, the MIC in assay [9] and in assay [10] was over 8000 µg/mL each time.
Turning to `COc1ccccc1/C=N/NC(=O)CSc1nnnn1C`, the IC50 in assay [1] was determined as 3.16 mM; in assay [2], 7 mM. For the same compound, the MIC in [3], in [4], in assay [5], in [6], in assay [7] and in assay [8] was over 8000 µg/mL each time. The MIC in [9] and in [10] was over 8000 µg/mL in each case.
With `COc1cccc(/C=N/NC(=O)CSc2nnnn2C)c1`, the half-inhibitory concentration (IC50) in [1] was 0.6 mM; in assay [2] it was over 10 mM. For the same compound, the minimum inhibitory concentration (MIC) in [3], in assay [4], in [5], in assay [6], in assay [7] and in assay [8] was over 8000 µg/mL in each case. The MIC in [9] and in assay [10] was over 8000 µg/mL each time.
For the compound `Cc1ccccc1/C=N/NC(=O)CSc1nnnn1C`, the half-maximal inhibitory concentration (IC50) was 6.32 mM in assay [1] and over 10 mM in [2]. Also, the minimum inhibitory concentration (MIC) in assay [3], in [4], in assay [5], in assay [6], in assay [7] and in [8] was over 8000 µg/mL throughout. The minimum inhibitory concentration (MIC) in [9] and in assay [10] was over 8000 µg/mL each time.
With `Cc1cccc(/C=N/NC(=O)CSc2nnnn2C)c1`, the IC50 in assay [1] stood at 6.25 mM; in assay [2] it was 2 mM. In addition, the minimum inhibitory concentration (MIC) in assay [3], in assay [4], in assay [5], in [6], in assay [7] and in [8] was over 8000 µg/mL in each case. Further, the MIC in [9] and in assay [10] was over 8000 µg/mL in each case.
As for `Cn1nnnc1SCC(=O)N/N=C/c1cccc(Cl)c1Cl`, the half-inhibitory concentration (IC50) in [1] was 0.52 mM; in assay [2] it was 0.632 mM. In addition, the minimum inhibitory concentration (MIC) in assay [3], in assay [4], in assay [5], in assay [6], in assay [7] and in assay [8] was over 8000 µg/mL each time. For the same compound, the MIC in assay [9] and in assay [10] was over 8000 µg/mL each time.
On to `Cn1nnnc1SCC(=O)N/N=C/c1ccc(Cl)cc1Cl`, for which the 50% inhibitory concentration (IC50) amounted to 2.14 mM in assay [1] and 0.5 mM in assay [2]. The minimum inhibitory concentration (MIC) in [3], in assay [4], in [5], in [6], in assay [7] and in assay [8] was over 8000 µg/mL throughout. Moreover, the minimum inhibitory concentration (MIC) in [9] and in assay [10] was over 8000 µg/mL in each case.
With `Cn1nnnc1SCC(=O)N/N=C/c1c(Cl)cccc1Cl`, the IC50 in [1] was over 10 mM; in assay [2], 1 mM. The minimal inhibitory concentration (MIC) in assay [3], in assay [4], in assay [5], in assay [6], in [7] and in [8] was over 8000 µg/mL each time. Moreover, the MIC in [9] and in assay [10] was over 8000 µg/mL throughout.
Consider `C/C(=N\NC(=O)CSc1nnnn1C)c1ccccc1Cl`, for which the concentration for half-maximal inhibition (IC50) in assay [1] came to 6 mM; in assay [2], 6.32 mM. Besides, the MIC in [3], in assay [4], in assay [5], in [6], in assay [7] and in assay [8] was over 8000 µg/mL in each case. For the same compound, the MIC in assay [9] and in [10] was over 8000 µg/mL in each case.
In the case of `C/C(=N\NC(=O)CSc1nnnn1C)c1cccc(Cl)c1`, the figures for the concentration for half-maximal inhibition (IC50) in assay [1] and in [2] were 3.4 mM and over 10 mM, respectively. The MIC in assay [3], in assay [4], in [5], in assay [6], in assay [7] and in [8] was over 8000 µg/mL throughout. Moreover, the minimal inhibitory concentration (MIC) in [9] and in [10] was over 8000 µg/mL throughout.
On to `C/C(=N\NC(=O)CSc1nnnn1C)c1ccc(Cl)cc1`, for which the IC50 amounted to 0.1 mM in assay [1] and 6 mM in assay [2]. The MIC in assay [3], in assay [4], in [5], in [6], in assay [7] and in assay [8] was over 8000 µg/mL throughout. For the same compound, the MIC in [9] and in [10] was over 8000 µg/mL in each case.
Take `C/C(=N\NC(=O)CSc1nnnn1C)c1ccc(Cl)cc1Cl`: the half-maximal inhibitory concentration (IC50) in [1] stood at 1 mM; in assay [2] it was 0.8 mM. Further, the MIC in [3], in assay [4], in assay [5], in [6], in assay [7] and in assay [8] was over 8000 µg/mL throughout. Moreover, the minimal inhibitory concentration (MIC) in assay [9] and in assay [10] was over 8000 µg/mL each time.
Regarding `C/C(=N\NC(=O)CSc1nnnn1C)c1cc(Cl)ccc1Cl`, the concentration for half-maximal inhibition (IC50) is 1 mM in assay [1] and 1.5 mM in [2]. The minimum inhibitory concentration (MIC) in assay [3], in assay [4], in assay [5], in assay [6], in assay [7] and in assay [8] was over 8000 µg/mL in each case. The minimal inhibitory concentration (MIC) in assay [9] and in assay [10] was over 8000 µg/mL throughout.
In the case of `Cn1nnnc1SCC(=O)N/N=C/c1cccc(F)c1`, the concentration for half-maximal inhibition (IC50) in [1] and in [2] was 6.32 mM each time. The MIC in assay [3], in assay [4], in [5], in assay [6], in assay [7] and in assay [8] was over 8000 µg/mL throughout. In addition, the MIC in [9] and in [10] was over 8000 µg/mL in each case.
As for `Cn1nnnc1SCC(=O)N/N=C/c1ccccc1Cl`, the results for the half-maximal inhibitory concentration (IC50) in assay [1] and in assay [2] were over 10 mM and 6.32 mM, respectively. Further, the MIC in assay [3], in [4], in [5], in assay [6], in [7] and in [8] was over 8000 µg/mL throughout. For the same compound, the MIC in assay [9] and in assay [10] was over 8000 µg/mL in each case.
Regarding `CC(=O)N1CCN(c2ccc(OCC3COC(Cn4ccnc4)(c4ccc(Cl)cc4Cl)O3)cc2)CC1` (stereo not drawn) [KETOCONAZOLE], the minimum inhibitory concentration (MIC) in [3] was determined as 3 µg/mL (≈ 0.00565 mM); in [4] it was 15 µg/mL (≈ 0.0282 mM); in [5], 15 µg/mL (≈ 0.0282 mM); in assay [6] it was 15 µg/mL (≈ 0.0282 mM); in [7] it was 3 µg/mL (≈ 0.00565 mM); in assay [8], 3 µg/mL (≈ 0.00565 mM). The results for the MIC in assay [9] and in assay [10] were 31 µg/mL (≈ 0.0583 mM) and 1 µg/mL (≈ 0.00188 mM), respectively.

The values are drawn from ChEMBL document CHEMBL2203123, “Synthesis and biological evaluation of some hydrazone derivatives as new anticandidal and anticancer agents” (Eur J Med Chem, 2012).
